Here are results for three compounds from publication PMC3886125 (Molecular nutrition & food research, 2012).

One data set is described as follows: Xanthones in serum. The note with it: for Identified in serum by HPLC-MS: mice fed diet with α-MG, not detected by HPLC-DAD. It counts as in vivo, Balb/c nu/nu mice.
Data set [1] is described as follows: Xanthones in tumor tissue. It counts as in vivo, Balb/c nu/nu mice. The settings on record: for Tumor at 2 weeks, Free / Tumor at 4 weeks, Free / Tumor at 2 weeks, Conjugates / Tumor at 4 weeks, Conjugates: tumor tissue, diet 901 mg/kg xanthones; for Tumor at 2 weeks, Free / Tumor at 2 weeks, Conjugates: 2 weeks after injection of HT-29 cells; for Tumor at 4 weeks, Free / Tumor at 4 weeks, Conjugates: 4 weeks after injection of HT-29 cells; for Tumor at 2 weeks, Conjugates / Tumor at 4 weeks, Conjugates: nd = not detected; for Share of total xanthones in tumors: tentatively identified.

The test system of data set [2] is β-catenin. The experiment in a line: β-catenin content in HT-29 cells by ELISA. It counts as cell-based, human. The note with it: 24 h. A digest of the protocol:
(§1)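 HT-29 cells were seeded at 2 × 10⁵ cells/well in 6-well dishes. At 70% confluence, monolayers got basal McCoy's medium without or with test compound (6 and 12 µmol/L) for 24 h at 37°C. Cells were washed twice with ice-cold PBS and pelleted (800 × g, 4°C, 10 min), then lysed in ice-cold lysis buffer. Protein was measured with a commercial ELISA kit. Data are means ± SD versus control, compared by Welch's unpaired t-test.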
On the technique in general: An ELISA detects its analyte on a solid surface through an enzyme-linked reagent.

Data set [3] can be described thus: Food intake and body weight of mice fed diet with α-MG. It counts as in vivo, Balb/c nu/nu mice. The note with it: 845 mg/kg α-MG (901 mg total xanthones/kg) in the diet. A digest of the protocol:
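Female athymic Balb/c nu/nu mice arrived at 4 weeks of age and were acclimated 4 days on AIN-93G diet. They were randomized (n = 24/group) to γ-irradiated AIN-93G without or with a nominal 900 mg/kg test compound, given ad libitum; actual diet content was determined by extraction. Food intake, appearance/behaviour and body weight were checked after 3 and 7 days. Groups were compared by one-way ANOVA with Dunnett's post-test.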

For a further data set, the system named is HT-29 cells. The experiment in a line: HT-29 colon cell xenograft growth in mice fed diet with α-MG. Type of data set: in vivo, Balb/c nu/nu mice. The settings on record: diet 900 mg α-MG/kg.
The conditions of data set [4]: rats, gastric administration of 20 mg/kg in water containing 2% ethanol plus 2% Tween-80; cited from earlier work.
Data set [5] relates to BcL-2. The data set is described as follows: BcL-2 content in HT-29 cells by ELISA. It counts as cell-based, human. The note with it: 24 h. A digest of the protocol:
as §1

For data set [6] the following is noted: human subjects after mangosteen juice blend containing 94 mg/mL α-MG; cited from earlier work.
For data set [7], the system named is β-catenin. The data set is described as follows: β-catenin in tumor tissue homogenates by ELISA. Type of data set: in vivo, Balb/c nu/nu mice. The note with it: mice fed diet with α-MG; 4 weeks after injection of cells; control diet 19.1 ± 1.9.
Data set [8] concerns BcL-2. The data set is described as follows: BcL-2 in tumor tissue homogenates by ELISA. Type of data set: in vivo, Balb/c nu/nu mice. The note with it: mice fed diet with α-MG; 4 weeks after injection of cells; control diet 17.2 ±0.8.
The next data set is described as follows: Xanthones in liver. It counts as in vivo, Balb/c nu/nu mice. The note with it: control- and tumor-bearing mice; tentatively identified.
Setting [9] is: 6 µmol/L, preconfluent HT-29 cells.
Setting [10] is: 2 weeks after injection of HT-29 cells.
The mark [11] stands for this setting: 4 weeks after injection of HT-29 cells.

Marks after values point to notes of the source that are not given here.

`COc1c(O)cc2oc3cc4c(c(O)c3c(=O)c2c1CC=C(C)C)C=CC(C)(C)O4` [9-Hydroxycalabaxanthone]: in the data set “Xanthones in serum”, the “Identified in serum by HPLC-MS” value was “Low concentrations”. In data set [1], the “Tumor at 2 weeks, Free” value is listed as 0.22 ± 0.09 ^a) µg/g and the “Tumor at 4 weeks, Free” value is given as 0.32 ± 0.11 ^a) µg/g.
For `COc1c(O)cc2oc3cc(O)c(CC=C(C)C)c(O)c3c(=O)c2c1CC=C(C)C` [α-MG, α-mangostin], the “Concentration of conjugated α-MG in serum” value in the data set “Xanthones in serum” (mice with tumors for 2 weeks) is 1000 ± 100 ng/mL. Moreover, the “α-MG in serum, without enzyme treatment (free)” value in the data set “Xanthones in serum” (nontumor-bearing and tumor-bearing mice fed diet with α-MG for 5 weeks) amounted to 15 ± 1 ng/mL. Also, the “Concentration of total α-MG in serum” value in the data set “Xanthones in serum” (nontumor-bearing mice, 4 weeks, glucuronidase/sulfatase treated) came to 1900 ± 300 ng/mL. Further, in the data set with β-catenin [2] (setting [9]), the “Decrease of β-catenin vs vehicle only” value was determined as 24 ± 2%. Further, the “Cellular content of β-catenin less than control cultures” value with β-catenin [2] (12 µmol/L, HT-29 cells) came to 39 ± 3%. In data set [3], the Body weight entry is “not significantly altered” and the Food intake entry is “not significantly altered”. Besides, in the data set on HT-29 cells (setting [10]), the “Tumor mass less than control diet” value came out at 27% and the “Tumor volume less than in mice fed the diet without α-MG” value is 41%. Besides, in the data set on HT-29 cells (setting [11]), the “Tumor mass less than control diet” value was 41% and the “Tumor volume less than in mice fed the diet without α-MG” value is 36%. For the same compound, in data set [4], the Absorption result is “extremely low”. In addition, the “Decrease of BcL-2 vs vehicle only” value in the data set with BcL-2 [5] (setting [9]) turned out to be 27 ± 3%. Also, in the data set with BcL-2 [5] (12 µmol/L, HT-29 cells), the “Cellular content of BcL-2 less than control cultures” value stood at 44 ± 4%. Besides, the “Cmax of free α-MG in plasma” value in data set [6] was 3.1 µM. Also, the “Share of tumor α-MG that is conjugated” value in data set [1] (2 weeks postinjection) is 60%. For the same compound, in [1] (4 weeks postinjection), the “Free and conjugated α-MG concentration in tumor tissue” value was 3.6 ± 0.1; the “Share of tumor α-MG that is conjugated” value was determined as 52%. Also, in data set [1], the “Tumor at 2 weeks, Free” value is 0.51 ± 0.02 ^b) µg/g; the “Tumor at 2 weeks, Conjugates” value is recorded as 0.76 ± 0.03 ^c) µg/g; the “Tumor at 4 weeks, Free” value is recorded as 1.71 ± 0.06 ^a) µg/g; the “Tumor at 4 weeks, Conjugates” value is listed as 1.87 ± 0.06 ^a) µg/g. Further, the “β-catenin concentration in tumors” value in the data set with β-catenin [7] worked out at 11.2 ± 0.7 pg/mg protein. Moreover, in the data set with BcL-2 [8], the “BcL-2 concentration in tumors” value turned out to be 3.9 ± 0.5 pg/mg protein.
With `COc1cc2oc3cc(O)c(OC)c(CC=C(C)C)c3c(=O)c2c(O)c1CC=C(C)C` [β-MG, β-mangostin], the “Identified in serum by HPLC-MS” value in the data set “Xanthones in serum” is given as “Low concentrations”. Besides, the “Share of total xanthones in tumors” value in data set [1] (2 weeks after injection) is on record as 41%. For the same compound, the “Phase II conjugates as share of tumor β-MG” value in [1] (4 weeks) was 40%. Also, in data set [1] (4 weeks after injection), the “Share of total xanthones in tumors” value is recorded as 45%. Further, in [1], the “Tumor at 2 weeks, Free” value was 1.54 ± 0.16 ^b) µg/g; the “Tumor at 2 weeks, Conjugates” value is on record as “not detected”; the “Tumor at 4 weeks, Free” value is recorded as 2.68 ± 0.17 ^a) µg/g; the “Tumor at 4 weeks, Conjugates” value is 1.83 ± 0.17 ^b) µg/g. The “Share of the total xanthones in the liver” value in the data set “Xanthones in liver” is reported as “approx. 85%”.
